{
  "source": "paper PMC12219203",
  "about": "(Nature Communications, 2025)",
  "key": {"[1]": {"biological_target": "mTLR2 (Mus musculus, UniProt Q9QUN7)", "sequence (Q9QUN7 25-784)": "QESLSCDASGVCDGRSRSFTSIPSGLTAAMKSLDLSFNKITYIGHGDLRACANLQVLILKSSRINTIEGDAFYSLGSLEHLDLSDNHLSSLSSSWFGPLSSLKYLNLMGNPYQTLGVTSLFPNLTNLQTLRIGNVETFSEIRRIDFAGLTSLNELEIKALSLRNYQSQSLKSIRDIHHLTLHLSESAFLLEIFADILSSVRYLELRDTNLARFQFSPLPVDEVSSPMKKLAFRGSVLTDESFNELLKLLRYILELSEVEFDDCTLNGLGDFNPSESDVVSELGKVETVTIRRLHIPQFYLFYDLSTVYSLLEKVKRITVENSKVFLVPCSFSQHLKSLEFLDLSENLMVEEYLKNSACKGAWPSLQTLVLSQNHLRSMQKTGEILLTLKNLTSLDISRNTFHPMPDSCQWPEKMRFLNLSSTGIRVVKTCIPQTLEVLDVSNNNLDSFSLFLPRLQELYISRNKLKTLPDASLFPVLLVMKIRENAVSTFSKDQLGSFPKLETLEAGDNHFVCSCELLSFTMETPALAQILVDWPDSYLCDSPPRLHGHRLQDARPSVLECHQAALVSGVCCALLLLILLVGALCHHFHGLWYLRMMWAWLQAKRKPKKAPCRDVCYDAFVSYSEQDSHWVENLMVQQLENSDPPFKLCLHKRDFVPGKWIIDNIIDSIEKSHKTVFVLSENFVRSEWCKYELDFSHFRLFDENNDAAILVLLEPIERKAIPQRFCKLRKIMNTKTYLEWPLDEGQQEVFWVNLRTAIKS", "assay": "HEK-Blue mTLR2 SEAP reporter assay", "format": "cell-based", "details": "GM 2, 1, 0.5 mM, 24 h, n = 6", "method_in_brief": "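HEK-Blue mTLR2 cells were seeded at 50,000 cells/well in complete DMEM. After 6 h the medium was changed to serum-free DMEM and test compound was added for 24 h. Secreted SEAP was read by mixing supernatant 1:4 with Quanti-Blue, incubating 6 h at 37 °C and measuring absorbance at 620 nm. Values were blanked against water-treated wells.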"}, "[2]": {"biological_target": "recombinant mTLR4 protein (Mus musculus, UniProt Q9QUK6)", "sequence (Q9QUK6 26-638)": "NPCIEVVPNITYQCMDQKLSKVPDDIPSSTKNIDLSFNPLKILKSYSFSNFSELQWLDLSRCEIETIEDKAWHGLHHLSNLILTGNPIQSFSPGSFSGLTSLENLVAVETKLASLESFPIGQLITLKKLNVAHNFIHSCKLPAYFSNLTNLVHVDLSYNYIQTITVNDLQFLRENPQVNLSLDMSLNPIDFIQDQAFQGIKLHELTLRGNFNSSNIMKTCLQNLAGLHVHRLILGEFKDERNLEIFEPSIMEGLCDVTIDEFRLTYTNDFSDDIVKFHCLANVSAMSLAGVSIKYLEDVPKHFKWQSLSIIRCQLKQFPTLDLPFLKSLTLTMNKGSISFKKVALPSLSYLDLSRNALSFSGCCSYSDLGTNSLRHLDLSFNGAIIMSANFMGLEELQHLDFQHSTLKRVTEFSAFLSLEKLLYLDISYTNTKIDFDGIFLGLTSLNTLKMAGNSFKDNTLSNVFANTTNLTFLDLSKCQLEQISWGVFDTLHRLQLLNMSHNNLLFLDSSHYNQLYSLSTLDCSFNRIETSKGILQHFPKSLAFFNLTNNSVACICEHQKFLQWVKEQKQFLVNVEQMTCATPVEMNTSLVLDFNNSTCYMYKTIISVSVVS", "assay": "mTLR4 pulldown by immobilized GM-agarose beads", "format": "binding", "details": "pre-incubation of mTLR4 with excess GM", "method_in_brief": "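An azide-tagged test-compound probe (2.5 mM) was clicked onto alkyne agarose beads (1.2 mM ascorbate, 0.5 mM CuSO4, 0.5 mM THPTA, 4 °C, 3 h); control beads lacked probe. Beads were incubated overnight at 4 °C in water with recombinant mouse TLR4(26-638)-His6 (100 or 50 ng), optionally pre-incubated with free competitor. Flow-through, wash and boiled eluate were analysed by Coomassie-stained SDS-PAGE.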"}, "[3]": {"biological_target": "mTLR4/mMD2 (Q339A / wt) (Mus musculus, UniProt Q9JHF9+Q9QUK6, Q339A)", "sequence (Q9QUK6 26-835 Q339A)": "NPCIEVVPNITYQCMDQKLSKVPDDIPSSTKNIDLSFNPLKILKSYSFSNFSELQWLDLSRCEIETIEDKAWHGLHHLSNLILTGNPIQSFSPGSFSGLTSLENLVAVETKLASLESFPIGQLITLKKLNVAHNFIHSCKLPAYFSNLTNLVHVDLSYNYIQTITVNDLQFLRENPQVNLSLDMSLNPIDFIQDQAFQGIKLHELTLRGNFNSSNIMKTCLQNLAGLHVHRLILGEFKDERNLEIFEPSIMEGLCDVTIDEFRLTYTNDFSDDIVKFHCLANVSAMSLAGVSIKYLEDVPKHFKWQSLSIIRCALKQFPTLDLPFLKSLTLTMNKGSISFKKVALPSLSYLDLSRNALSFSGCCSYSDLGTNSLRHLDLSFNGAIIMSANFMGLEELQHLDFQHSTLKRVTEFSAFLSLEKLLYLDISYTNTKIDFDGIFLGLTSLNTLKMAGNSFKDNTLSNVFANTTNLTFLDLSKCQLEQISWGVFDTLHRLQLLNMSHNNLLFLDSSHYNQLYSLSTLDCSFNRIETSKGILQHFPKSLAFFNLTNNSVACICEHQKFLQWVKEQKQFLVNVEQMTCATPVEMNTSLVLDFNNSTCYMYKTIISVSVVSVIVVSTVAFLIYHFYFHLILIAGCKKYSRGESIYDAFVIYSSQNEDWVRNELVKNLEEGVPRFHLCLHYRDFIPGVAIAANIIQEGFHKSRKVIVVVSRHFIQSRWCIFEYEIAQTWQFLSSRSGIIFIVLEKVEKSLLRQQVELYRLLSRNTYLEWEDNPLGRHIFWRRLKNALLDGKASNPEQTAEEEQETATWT", "sequence (Q9JHF9 19-160)": "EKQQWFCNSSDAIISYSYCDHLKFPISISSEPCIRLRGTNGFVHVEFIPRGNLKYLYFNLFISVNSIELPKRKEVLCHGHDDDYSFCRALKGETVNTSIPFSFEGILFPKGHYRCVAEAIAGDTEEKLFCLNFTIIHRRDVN", "assay": "NF-κB SEAP in HEK-Blue Null1, mTLR4 Q339A / mMD2 wt", "format": "cell-based", "details": "GM 0.4, 0.2 mM, 24 h", "method_in_brief": "(§1)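 Point mutants of mTLR4 or mMD2 were made by site-directed mutagenesis. HEK-Blue Null1 cells were co-transfected by lipofection for 16 h with 500 ng total of mTLR4 and Myc-tagged mMD2 plasmids (1:1); mock wells received lipofection reagent only. After a medium change the next day, cells were treated for 24 h. NF-κB SEAP was measured and normalised to water-treated samples; data are mean ± s.e.m., n = 3.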"}, "[4]": {"test_system": "WT bone-marrow-derived macrophages (BMDMs)", "assay": "Cytokine gene expression in WT BMDMs", "format": "cell-based, mouse", "details": "GM 2-8 mM, M 8 mM", "method_in_brief": "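Marrow was flushed from the femur and tibia of female SPF C57BL/6J mice and red cells were lysed (NH4Cl/KHCO3). Cells at 200,000 cells/mL were differentiated for 6 days in IMDM with 20 ng/mL GM-CSF or 10% L929 supernatant, then switched to serum-free IMDM. Test compounds were added for 24 h (n = 3). Cytokine transcripts were measured by RT-qPCR (2-ΔΔCt, normalised to β-act).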"}, "[5]": {"test_system": "WT BMDMs", "assay": "RNAseq of WT BMDMs", "format": "cell-based, mouse", "details": "GM 8 mM, 24 h, n = 3", "method_in_brief": "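BMDMs were differentiated 6 days from mouse bone marrow with GM-CSF or L929 supernatant at 800,000 cells/well, switched to serum-free IMDM and stimulated 24 h; MDP 0.4 mM was run alongside. Total RNA was extracted for RNAseq. Differentially expressed genes were called at p < 0.01 and logFC > 1 and plotted as mean heatmaps; n = 3.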"}, "[6]": {"test_system": "NF-κB signaling in RAW-Dual Tlr4-/- cells", "assay": "RAW-Dual Tlr4-/- NF-κB reporter", "format": "cell-based, mouse", "details": "24 h", "method_in_brief": "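RAW-Dual cells (WT or Tlr4-/-) were seeded at 100,000 cells/well in complete DMEM without selection antibiotics, 24 h before treatment. Test compounds were added for 24 h (n = 3). NF-κB-driven SEAP was read by mixing supernatant 1:4 with Quanti-Blue, incubating 6 h at 37 °C and measuring absorbance at 620 nm, blanked against water-treated wells.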"}, "[7]": {"biological_target": "mTLR4/mMD2 (wt / F126A) (Mus musculus, UniProt Q9JHF9+Q9QUK6, F126A)", "sequence (Q9QUK6 26-835)": "as the sequence (Q9QUK6 26-835 Q339A) above, with A314Q counted along it", "sequence (Q9JHF9 19-160 F126A)": "as the sequence (Q9JHF9 19-160) above, with F108A counted along it", "assay": "NF-κB SEAP in HEK-Blue Null1, mTLR4 wt / mMD2 F126A", "format": "cell-based", "details": "GM 0.4, 0.2 mM; LPS 100 ng/mL; 24 h", "method_in_brief": "as §1"}, "[8]": {"biological_target": "mTLR4 (Mus musculus, UniProt Q9JHF9+Q9QUK6)", "sequence (Q9QUK6 26-835)": "as the sequence (Q9QUK6 26-835 Q339A) above, with A314Q counted along it", "sequence (Q9JHF9 19-160)": "as the sequence (Q9JHF9 19-160) above", "assay": "HEK-Blue mTLR4 SEAP reporter assay", "format": "cell-based", "details": "24 h"}, "[9]": {"test_system": "IRF signaling in RAW-Dual Tlr4-/- cells", "assay": "RAW-Dual Tlr4-/- IRF reporter", "format": "cell-based, mouse", "details": "24 h", "method_in_brief": "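RAW-Dual Tlr4-/- cells were seeded at 100,000 cells/well without selection antibiotics, 24 h before a 24 h exposure to test compounds. IRF-driven secreted luciferase was measured by mixing 20 µL supernatant with 50 µL Quanti-Luc 4 and reading luminescence immediately.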"}, "[10]": {"test_system": "NF-κB p65 and MAPK p38 phosphorylation in Tlr4-/- BMDMs", "assay": "Immunoblot of p65 and p38 phosphorylation in Tlr4-/- BMDMs", "format": "cell-based, mouse", "details": "GM 5 mM", "method_in_brief": "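Bone-marrow macrophages from WT or Tlr4-/- C57BL/6J mice were stimulated directly with 5 mM test compound or 500 ng/mL LPS. Cells were lysed in Tris/SDS/Triton buffer with protease and phosphatase inhibitors plus 10 mM DTT and boiled, then run on SDS-PAGE and transferred to PVDF. Blots were probed with rabbit antibodies to total or phospho-p65, total or phospho-p38 and GAPDH (1:1000, 4 °C overnight), then HRP anti-rabbit (1:5000).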"}, "[11]": {"biological_target": "NOD1 (Homo sapiens, UniProt Q9Y239)", "sequence (Q9Y239 whole entry)": "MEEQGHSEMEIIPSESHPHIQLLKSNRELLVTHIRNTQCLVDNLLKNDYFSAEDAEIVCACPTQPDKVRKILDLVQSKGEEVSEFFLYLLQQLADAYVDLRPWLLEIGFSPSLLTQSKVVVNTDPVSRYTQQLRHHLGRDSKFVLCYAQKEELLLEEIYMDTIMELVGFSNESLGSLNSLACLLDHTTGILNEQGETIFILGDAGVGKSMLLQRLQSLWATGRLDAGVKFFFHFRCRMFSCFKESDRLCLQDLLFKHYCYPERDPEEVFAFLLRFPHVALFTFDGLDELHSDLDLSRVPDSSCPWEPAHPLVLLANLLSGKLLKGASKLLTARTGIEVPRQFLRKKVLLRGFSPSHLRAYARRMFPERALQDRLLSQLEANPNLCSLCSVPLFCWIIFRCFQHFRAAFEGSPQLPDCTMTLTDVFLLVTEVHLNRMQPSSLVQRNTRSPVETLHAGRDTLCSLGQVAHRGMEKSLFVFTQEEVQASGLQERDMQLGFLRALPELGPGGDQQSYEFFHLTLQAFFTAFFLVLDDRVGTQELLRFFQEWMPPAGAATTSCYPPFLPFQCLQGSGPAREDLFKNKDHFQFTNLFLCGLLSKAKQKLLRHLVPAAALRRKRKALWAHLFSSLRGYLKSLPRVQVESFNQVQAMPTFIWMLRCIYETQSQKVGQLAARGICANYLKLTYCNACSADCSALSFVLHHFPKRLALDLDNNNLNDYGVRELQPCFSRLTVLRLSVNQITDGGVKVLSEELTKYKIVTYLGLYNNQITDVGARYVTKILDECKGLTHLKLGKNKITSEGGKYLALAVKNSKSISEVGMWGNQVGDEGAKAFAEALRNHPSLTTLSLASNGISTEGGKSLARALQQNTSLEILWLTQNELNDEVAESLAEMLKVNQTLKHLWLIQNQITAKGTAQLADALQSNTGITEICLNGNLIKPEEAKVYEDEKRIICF", "assay": "HEK-Blue NOD1 SEAP reporter assay", "format": "cell-based", "details": "GM, M 20 μM; 18 h", "method_in_brief": "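HEK-Blue hNod1 or hNod2 cells were seeded at 50,000 cells/well in DMEM/10% FBS without selection antibiotics and stimulated at once for 18 h (n = 3). Supernatant was mixed 1:4 with Quanti-Blue and incubated 6 h at 37 °C, and absorbance was read at 620 nm. Values were blanked against water-treated wells, and the respective parental Null cell readouts were subtracted.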"}, "[12]": {"test_system": "murine bone marrow-derived dendritic cells (cDC2)", "assay": "CD80/86 surface expression in cDC2s of BMDCs", "format": "cell-based, mouse", "details": "50, 100, 200 μM, 18 h", "method_in_brief": "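Bone marrow from femur and tibia of C57BL/6J female mice was red-cell-lysed and plated at 2,000,000 cells/mL in medium with FLT3 ligand-containing supernatant, with feeding on days 3 and 6. DCs were reseeded at 2,000,000 cells/well and stimulated 18 h. Cells were Fc-blocked, stained with anti-CD80, anti-CD86 and live/dead dye, and analysed by flow cytometry as MFI in gated cDC2s.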"}, "[13]": {"test_system": "WT mice sera", "assay": "Multiplex immunoassay of serum cytokines and chemokines in mice", "format": "in vivo, mouse", "details": "GM 10 mg/kg i.p. daily, no DSS", "method_in_brief": "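Mice received daily intraperitoneal injections, with PBS (5 mL/kg) as vehicle. Serum was analysed with a bead-based inflammatory cytokine/chemokine panel according to the kit protocol, read on a flow cytometer with a high-throughput sampler.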"}},
  "data": [
    {"smiles": "CC(=O)N[C@H]1[C@H](O[C@H]2[C@H](O[C@H](C)C(=O)O)[C@@H](NC(C)=O)C(O)O[C@@H]2CO)O[C@H](CO)[C@@H](O)[C@@H]1O", "note": "(stereo partly drawn) [GM, N-acetylglucosamine-β−1,4-N-acetylmuramic acid]", "values": [
      {"measurement": "Activation of HEK-Blue mTLR2 reporter cells (in words)", "setting": "[1]", "value": "does not activate"},
      {"measurement": "Competition of mTLR4 binding to GM-1-resin by excess free ligand", "setting": "[2]", "value": "dose-dependent decrease in the amount of mTLR4 bound to GM-1-resin"},
      {"measurement": "Effect of mutation mTLR4 Q339 on NF-κB activity (in words)", "setting": "[3]", "value": "abolished GM-triggered NF-κB activity"},
      {"measurement": "Immuno-stimulatory activity (TNF-α, IL-6) in BMDMs (in words)", "setting": "[4]", "value": "dose-dependent immuno-stimulatory activity"},
      {"measurement": "Cytokine and chemokine genes (Il12a/b, Il6, Il1a/b, Csf3, Ccl5, Cxcl1) by RNAseq, WT BMDMs", "setting": "[5]", "value": "significantly upregulated"},
      {"measurement": "NF-κB signaling in RAW-Dual Tlr4-/- cells (in words)", "setting": "[6]", "value": "minimal activity"},
      {"measurement": "Effect of mutation mMD-2_F126 on NF-κB activity (in words)", "setting": "[7]", "value": "abrogated NF-κB activation"},
      {"measurement": "Activity in HEK-Blue mTLR4 reporter cells under polymyxin B titration (in words)", "setting": "[8]; GM 1 mM, polymyxin B 0, 0.1, 1, 10 kU", "value": "unaffected by polymyxin B titration"},
      {"measurement": "TLR4 stimulation in HEK-Blue mTLR4 reporter cells (in words)", "setting": "[8]; disaccharides 0.5 or 1 mM, GM-A and GM-AE 1 mM", "value": "stimulate TLR4"},
      {"measurement": "IRF signaling in RAW-Dual Tlr4-/- cells (in words)", "setting": "[9]", "value": "minimal activity"},
      {"measurement": "p65 and p38 phosphorylation in Tlr4-/- BMDMs", "setting": "[10]", "value": "absence of p65 and p38 phosphorylation"},
      {"measurement": "NOD1 activation in HEK-Blue reporter cells (in words)", "setting": "[11]", "value": "unable to activate NOD1/2"},
      {"measurement": "CD80/86 surface markers in cDC2 population of BMDCs (in words)", "setting": "[12]", "value": "upregulates CD80/86 surface marker expressions"},
      {"measurement": "Circulating cytokines and chemokines in mice, GM alone", "setting": "[13]", "value": "does not significantly alter circulating cytokines and chemokines in mice"}
    ]}
  ]
}
